33 compounds from ChEMBL document CHEMBL1914380, “Polyalkoxybenzenes from plants. 5. Parsley seed extract in synthesis of azapodophyllotoxins featuring strong tubulin destabilizing activity in the sea urchin embryo and cell culture assays” (J Med Chem, 2011) can be followed below.

The source made the active and inactive calls. The rule behind the calls is not given here.

Assay [1] concerns Paracentrotus lividus. Nature of the assay: Antimitotic activity against Paracentrotus lividus embryo assessed as cleavage arrest treated 10 to 25 mins post fertilization followed by 45 to 60 mins before the first mitotic cycle completion by sea urchin embryo assay. It counts as functional.
In assay [2] the test system is Paracentrotus lividus. Put plainly: Antimitotic activity against Paracentrotus lividus embryo assessed as cleavage alteration treated 10 to 25 mins post fertilization followed by 45 to 60 mins before the first mitotic cycle completion by sea urchin embryo assay. It counts as functional.
In assay [3] the test system is Paracentrotus lividus. Nature of the assay: Antimitotic activity against Paracentrotus lividus embryo assessed as embryo spinning treated 10 to 25 mins post fertilization followed by 45 to 60 mins before the first mitotic cycle completion by sea urchin embryo assay. Type of assay: functional.
In assay [4] the test system is Paracentrotus lividus. Put plainly: Antimitotic activity against Paracentrotus lividus embryo assessed as cleavage arrest up to 4 uM […] followed by 45 to 60 mins before the first mitotic cycle completion by sea urchin embryo assay. It counts as functional, organism-based.
Assay [5] concerns Paracentrotus lividus. Nature of the assay: Antimitotic activity against Paracentrotus lividus embryo assessed as embryo spinning up to 4 uM […] followed by 45 to 60 mins before the first mitotic cycle completion by sea urchin embryo assay. It counts as functional, organism-based.
Assay [6] has as its system Paracentrotus lividus. Put plainly: Antimitotic activity against Paracentrotus lividus embryo assessed as cleavage alteration up to 4 uM […] followed by 45 to 60 mins before the first mitotic cycle completion by sea urchin embryo assay. Type of assay: functional, organism-based.
Assay [7] concerns A549. Nature of the assay: Inhibition of microtubule polymerization in human A549 cells assessed as total disruption of interphase microtubule network at 0.5 uM after 8 hrs by immunofluorescence microscopy. Type of assay: cell-based. The method in brief:
(§1)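 A549 cells incubated 8 h with compound at 0.1, 0.5, 1 and 5 μM; DMSO vehicle as negative control. Microtubules labelled by indirect immunofluorescence and examined by fluorescence microscopy. Value is the concentration giving total interphase microtubule disassembly, from three independent experiments.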

For assay [8], the system named is A549. Put plainly: Inhibition of microtubule polymerization in human A549 cells assessed as total disruption of interphase microtubule network at 1 uM after 8 hrs by immunofluorescence microscopy. It counts as cell-based. The method in brief: as §1
Assay [9] concerns A549. Put plainly: Inhibition of microtubule polymerization in human A549 cells assessed as total disruption of interphase microtubule network at 5 uM after 8 hrs by immunofluorescence microscopy. It counts as cell-based. The method in brief: as §1
In assay [10] the test system is A549. Nature of the assay: Cell cycle arrest in human A549 cells assessed as accumulation of cells in G2/M phase after 24 hrs by propidium iodide staining-based flow cytometry. It counts as functional. The following applies: A549, 24 h. (In general: Flow cytometry measures light scatter and fluorescence of single cells or particles in a stream.)
In assay [11] the test system is A549. Put plainly: Inhibition of microtubule polymerization in human A549 cells assessed as total disruption of interphase microtubule network at 0.1 uM after 8 hrs by immunofluorescence microscopy. Type of assay: cell-based. The method in brief: as §1
Assay [12] concerns A549. Nature of the assay: Cytotoxicity against human A549 cells assessed as cell viability after 24 hrs by MTT assay. The following applies: A549, 24 h. It counts as functional, cell-based. Summed up:
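A549 human lung carcinoma cells; growth inhibition measured by MTT assay. IC50 derived from dose-response curves, mean ± SD of three independent experiments.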
(In general: Tetrazolium assays rely on reduction of a dye to a coloured formazan, in cell work by metabolically active cells.)

Assay [13] has as its system A549. Nature of the assay: Inhibition of microtubule polymerization in human A549 cells assessed as total disruption of interphase microtubule network at > 5 uM after 8 hrs by immunofluorescence microscopy. Type of assay: cell-based.
Assay [14] concerns A549. Nature of the assay: Induction of apoptosis in human A549 cells assessed as late apoptotic cells at 10 to 100 nM after 48 hrs by annexin-V FITC/7-ADD staining-based flow cytometric analysis. It counts as functional, cell-based.
Assay [15] concerns A549. Put plainly: Induction of apoptosis in human A549 cells assessed as early apoptotic cells at 10 to 100 nM after 48 hrs by annexin-V FITC/7-ADD staining-based flow cytometric analysis. Type of assay: functional, cell-based.
Assay [16] relates to A549. Nature of the assay: Induction of apoptosis in human A549 cells assessed as necrotic cells at 10 to 100 nM after 48 hrs by annexin-V FITC/7-ADD staining-based flow cytometric analysis. Type of assay: functional, cell-based.

For the compound `COc1cc(OC)cc(C2C3=C(COC3=O)Nc3cc(OC)ccc32)c1` (stereo unspecified), the figures for the EC in [1], in assay [2] and in assay [3] were 10 nM, 2 nM and 200 nM, respectively.
For the compound `COc1cc(C2C3=C(COC3=O)Nc3[nH]nc(C)c32)c(OC)c2c1OCO2` (stereo unspecified), the result in assay [4], in assay [5] and in assay [6] was inactive.
`COc1cccc(C2C3=C(O)OCC3=Nc3cc4c(cc32)OCO4)c1` (stereo unspecified): the EC in [1] is 20 nM; in assay [2], 5 nM; in assay [3], 100 nM.
Take `COc1cc([C@H]2C3=C(COC3=O)Nc3cc4c(cc32)OCO4)cc2c1OCO2`: the EC in [1] came out at 50 nM; in assay [2] it was 5 nM.
On to `COc1cc(C2C3=C(COC3=O)Nc3[nH]ncc32)cc(OC)c1OC` (stereo unspecified), for which the outcome in [4], in assay [5] and in [6] was inactive.
With `COc1cc(-c2c3c(nc4cc5c(cc24)CCC5)COC3=O)cc2c1OCO2`, the EC in assay [1] is listed as 1000 nM; in assay [2] it was 100 nM; in assay [3], above 5000 nM.
In the case of `COc1cc(C2C3=C(COC3=O)Nc3cc4c(cc32)OCCO4)cc2c1OCO2` (stereo unspecified), the inhibition entry in assay [7], in assay [8], in assay [9] and in [11] was “Active” each time. The figures for the EC in [1], in [2] and in assay [3] were 50 nM, 5 nM and 100 nM, respectively. For the same compound, the 50% effective concentration (EC50) (commonly the concentration giving half of the maximal effect) in [10] came out at 119 nM. Moreover, in [12], the concentration for half-maximal inhibition (IC50) (commonly the concentration at which inhibition is half-maximal) was 64.7 nM.
Take `COc1ccc(C2C3=C(O)OCC3=Nc3cc4c(cc32)OCO4)cc1` (stereo unspecified): the EC is listed as 200 nM in assay [1], 50 nM in assay [2] and 2000 nM in assay [3]. Further, the half-inhibitory concentration (IC50) in assay [12] was above 3200 nM.
On to `COc1cc(C2C3=C(COC3=O)Nc3cc4c(cc32)CCC4)cc2c1OCO2` (stereo unspecified), for which the inhibition entry in [7], in [8], in assay [9] and in [11] was “Active” throughout. Moreover, the EC amounted to 20 nM in assay [1], 2 nM in assay [2] and 50 nM in [3]. Besides, the IC50 in assay [12] amounted to 264 nM.
As to `COc1c(C2C3=C(COC3=O)Nc3cn(C)nc32)cc2c(c1OC)OCO2` (stereo unspecified), the outcome in assay [4], in assay [5] and in assay [6] was inactive.
With `COc1cc(-c2c3c(nc4c5c(ccc24)CCC5)COC3=O)cc2c1OCO2`, the EC in [1] is listed as above 4000 nM; in assay [2] it was 100 nM; in assay [3] it was above 5000 nM.
For the compound `COc1c(C2C3=C(COC3=O)Nc3[nH]nc(C)c32)cc2c(c1OC)OCO2` (stereo unspecified), the outcome in assay [4], in assay [5] and in assay [6] was inactive.
Turning to `OC1=C2C(=Nc3cc4c(cc3C2c2ccccc2)OCO4)CO1` (stereo unspecified), the EC turned out to be 20 nM in assay [1], 5 nM in assay [2] and 100 nM in assay [3]. In addition, the IC50 in assay [12] turned out to be 63 nM.
For `COc1cc(C2C3=C(COC3=O)Nc3ccccc32)cc2c1OCO2` (stereo unspecified), the EC in assay [1] is recorded as 200 nM; in assay [2], 20 nM; in assay [3], 2000 nM. Further, the inhibition entry in [13] is “Active”. The half-inhibitory concentration (IC50) in assay [12] stood at 534 nM.
Turning to `OC1=C2C(=Nc3cc4c(cc3C2c2ccc3c(c2)OCO3)OCO4)CO1` (stereo unspecified), the EC in assay [1] came out at 50 nM; in assay [2] it was 10 nM; in [3], 200 nM.
For `COc1cc(C2C3=C(COC3=O)Nc3cn(C)nc32)c(OC)c2c1OCO2` (stereo unspecified), the outcome in assay [4], in assay [5] and in assay [6] was inactive.
For `COc1cc(C2C3=C(COC3=O)Nc3cc4c(cc32)OCO4)c(OC)c2c1OCO2` (stereo unspecified), the EC is 2000 nM in assay [1], 1000 nM in assay [2] and above 5000 nM in assay [3].
Regarding `COc1cc(C2C3=C(COC3=O)Nc3cn(C)nc32)cc2c1OCO2` (stereo unspecified), the result in assay [4], in assay [5] and in assay [6] was inactive.
Turning to `COc1cc(C2C3=C(COC3=O)Nc3cc4c(c(OC)c32)OCO4)cc2c1OCO2` (stereo unspecified), the EC in assay [1] worked out at 500 nM; in [2] it was 50 nM; in [3], 2000 nM. For the same compound, the inhibition entry in assay [13] is “Active”. The concentration for half-maximal inhibition (IC50) in assay [12] is 298 nM.
With `COc1cc(C2C3=C(COC3=O)Nc3cn(C)nc32)cc(OC)c1OC` (stereo unspecified), the outcome in assay [4], in assay [5] and in [6] was inactive.
With `COC(=O)Nc1nc2cc(C(=O)c3cccs3)ccc2[nH]1`, the result in [14] was inactive. For the same compound, the outcome in assay [15] and in assay [16] was Active.
With `COc1cc(C2C3=C(O)OCC3=Nc3cc4c(cc32)OCCO4)cc(OC)c1OC` (stereo unspecified), the inhibition entry in [7], in [8], in [9] and in assay [11] was “Active” in each case. Moreover, the EC worked out at 1000 nM in assay [1], 200 nM in assay [2] and 1000 nM in assay [3]. Also, the concentration for half-maximal inhibition (IC50) in assay [12] is 9.2 nM.
For the compound `COc1ccc(C2C3=C(COC3=O)Nc3cc4c(c(OC)c32)OCO4)cc1` (stereo unspecified), the figures for the EC in assay [1], in assay [2] and in [3] were above 2000 nM, 2000 nM and above 2000 nM, respectively.
Consider `COc1cc([C@@H]2C3=C(COC3=O)Nc3cc4c(cc32)OCO4)cc2c1OCO2`, for which the EC in assay [1] amounted to 200 nM; in assay [2], 50 nM; in assay [3], 50 nM.
Consider `COc1cc(C2C3=C(COC3=O)Nc3cc4c(c(OC)c32)OCO4)cc(OC)c1OC` (stereo unspecified), for which the inhibition result in assay [7], in assay [8], in assay [9] and in assay [11] was “Active” in each case. In addition, the EC in assay [1] is given as above 2000 nM; in [2] it was 2000 nM; in assay [3] it was above 2000 nM. For the same compound, the 50% inhibitory concentration (IC50) in assay [12] is 291 nM.
With `COc1c(C2C3=C(COC3=O)Nc3cc4c(cc32)OCO4)cc2c(c1OC)OCO2` (stereo unspecified), the EC in assay [1] turned out to be 500 nM; in assay [2], 100 nM; in assay [3], 4000 nM.
Consider `COc1cc(C2C3=C(COC3=O)Nc3[nH]nc(C)c32)cc(OC)c1OC` (stereo unspecified), for which the outcome in [4], in assay [5] and in [6] was inactive.
For `O=C1OCC2=C1C(c1ccc3c(c1)OCO3)c1c(ccc3ccccc13)N2` (stereo unspecified), the EC in [1], in assay [2] and in assay [3] was above 4000 nM in each case.
Turning to `COc1cc(C2C3=C(COC3=O)Nc3c2ccc2c3CCCC2)cc2c1OCO2` (stereo unspecified), the figures for the EC in assay [1], in assay [2] and in assay [3] were 50 nM, 5 nM and 100 nM, respectively. In addition, in assay [12], the half-inhibitory concentration (IC50) stood at 159 nM.
For the compound `COc1ccc(C2C3=C(COC3=O)Nc3[nH]ncc32)cc1` (stereo unspecified), the outcome in [4], in assay [5] and in assay [6] was inactive.
Regarding `COc1cc(-c2c3c(nc4c5c(ccc24)CCCC5)COC3=O)cc2c1OCO2`, the EC in assay [1] was determined as 2000 nM; in assay [2], 200 nM; in [3] it was 5000 nM.
As to `COc1ccc2c(c1)C(c1cc(OC)c3c(c1)OCO3)C1=C(COC1=O)N2` (stereo unspecified), the inhibition result in assay [7], in assay [8], in [9] and in assay [11] was “Active” in each case. The results for the EC in assay [1], in assay [2] and in assay [3] were 50 nM, 10 nM and 500 nM, respectively. Besides, in [12], the half-inhibitory concentration (IC50) turned out to be 282 nM.
In the case of `COc1cc(C2C3=C(COC3=O)Nc3cc4c(cc32)OCO4)c(OC)c(OC)c1OC` (stereo unspecified), the inhibition result in assay [7], in assay [8], in assay [9] and in assay [11] was “Active” each time. Also, the EC in assay [1] is 4000 nM; in [2], 1000 nM; in [3], above 10000 nM. The IC50 in assay [12] amounted to 299 nM.
